Values after ≈ are worked out from the molar mass of the structure shown.
How the values were obtained:
HL-60 = assay: Cytotoxicity against human HL60 cells after 72 hrs by WST8 assay; assay type: functional, cell-based; conditions: HL-60, 72 h
Summary of the method: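 HL-60 cells were kept in RPMI-1640 with 10% FBS at 37 °C under 5% CO2. Cells were seeded at 5 × 10^3 per well and preincubated 2 h, then exposed to compound in medium for 72 h. WST-8 was added for a further 3 h, and formazan absorbance was read at 450 nm to give IC50.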

Bacillus subtilis = assay: Antibacterial activity against Bacillus subtilis NBRC 3134 after overnight incubation by microdilution method; assay type: functional
Summary of the method: (§1)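 Broth microdilution MIC. Strains were first grown on YP agar (1% polypeptone, 0.2% yeast extract, 0.1% MgSO4·7H2O, 6% agar) for 12 h, B. subtilis at 37 °C and K. pneumoniae at 27 °C. Samples came from a 10 mg/mL DMSO stock, serially diluted in 96-well plates of strain in YP medium, then incubated overnight at 37 °C. Ampicillin served as reference.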

Klebsiella pneumoniae = assay: Antibacterial activity against Klebsiella pneumoniae NBRC 3512 after overnight incubation by microdilution method; assay type: functional; summary of the method: as §1

COc1cc2ccc3cc(O)ccc3c2c(OC)c1O
IC50 (HL-60): 34.2 µM | MIC (Bacillus subtilis): 185 µM (≈ 50.1 µg/mL)

COc1ccc2c(ccc3cc(OC)c(O)c(OC)c32)c1
IC50 (HL-60): 19.3 µM | MIC (Bacillus subtilis): 52.8 µM (≈ 15 µg/mL)

COc1ccc2c(c1)CCc1cc(OC)c(O)c(OC)c1-2
IC50 (HL-60): 31.8 µM

COc1cc2ccc3c(OC)c(O)ccc3c2c(OC)c1O
IC50 (HL-60): 103 µM | MIC (Bacillus subtilis): 250 µM (≈ 75.1 µg/mL)

CC1(C)S[C@@H]2[C@H](NC(=O)[C@H](N)c3ccccc3)C(=O)N2[C@H]1C(=O)O [AMPICILLIN]
MIC (Klebsiella pneumoniae): 107 µM (≈ 37.5 µg/mL) | MIC (Bacillus subtilis): 0.36 µM (≈ 0.126 µg/mL)

COc1cc2ccc3cccc(O)c3c2c(OC)c1O [BULBOPHYLLANTHRIN]
IC50 (HL-60): 52.4 µM | MIC (Klebsiella pneumoniae): 185 µM (≈ 50.1 µg/mL) | MIC (Bacillus subtilis): 185 µM (≈ 50.1 µg/mL)

COC1=CC(=O)C2=C(CCc3cccc(O)c32)C1=O [EPHEMERANTHOQUINONE B]
IC50 (HL-60): 2.8 µM | MIC (Bacillus subtilis): 4.88 µM (≈ 1.25 µg/mL)

COc1c(O)cc2c(c1OC)-c1ccc(O)cc1CC2 [ERIANTHRIDIN]
IC50 (HL-60): 44.6 µM

COc1cc2c(c(OC)c1O)-c1c(O)cccc1CC2 [MARYLAURENCINOLS A]
IC50 (HL-60): 96.8 µM

COc1c(O)c2c(c(OC)c1O)-c1c(O)cccc1CC2 [MARYLAURENCINOLS B]
IC50 (HL-60): 174 µM | MIC (Bacillus subtilis): 65.1 µM (≈ 18.8 µg/mL)

COc1cc2c(c(O[C@@H]3O[C@H](CO)[C@@H](O)[C@H](O)[C@H]3O)c1O)-c1c(O)cccc1CC2 [MARYLAURENCINOSIDE A]
IC50 (HL-60): 52.4 µM

CO[C@@]12[C@H](COC(N)=O)C3=C(C(=O)C(C)=C(N)C3=O)N1C[C@@H]1N[C@@H]12 [MITOMYCIN]
IC50 (HL-60): 0.1 µM

— ChEMBL document CHEMBL2040744, “Phenanthrene derivatives from Cymbidium Great Flower Marie Laurencin and their biological activities” (J Nat Prod, 2012)
